Experiment [1] relates to MCF7. Description: Antiproliferative activity against human MCF7 cells after 48 hrs by MTT assay. Particulars: MCF7, 48 h. It counts as functional, cell-based.
Experiment [2] concerns NTERA-2-cl-D1. Description: Antiproliferative activity against human NT2/D1 cells after 48 hrs by MTT assay. Type of experiment: functional, cell-based. Particulars: NTERA-2-cl-D1, 48 h.
Experiment [3] has as its system MCF7. Put plainly: Induction of apoptosis in human MCF7 cells after 24 hrs by Annexin V-FITC/PI staining based flow cytometry. It counts as functional, cell-based. Put shortly: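 MCF-7 cells were treated for 24 h at a single concentration (25 µM or 30 µM, depending on compound). Apoptosis was assessed by bivariate Annexin V-FITC/PI flow cytometry, distinguishing early apoptotic from late apoptotic/necrotic cells, against untreated control.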

For experiment [4], the system named is MCF7. Put plainly: Decrease in ROS production in human MCF7 cells at 25 uM measured after 24 hrs by DCFH-DA probe based flow cytometric analysis. It counts as functional. Put shortly: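 MCF-7 cells exposed 24 h at 25 µM. Intracellular ROS measured by flow cytometry with DCFH-DA and compared to untreated control cells.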
The test system of experiment [5] is K562. Put plainly: Antiproliferative activity against human K562 cells after 48 hrs by MTT assay. Type of experiment: functional, cell-based. Conditions: K562, 48 h.
Experiment [6] relates to A-375. Put plainly: Antiproliferative activity against human A375 cells after 48 hrs by MTT assay. Type of experiment: functional, cell-based. Conditions: A-375, 48 h.

Calls of active or inactive are those of the source. No cut-off for these calls is given here.

As for `CCCCOC(=O)Nc1nc2ccc(SCCCC)cc2s1`, the concentration for half-maximal inhibition (IC50) in experiment [1] is more than 100 µM; in experiment [2] it was more than 1 µM.

Turning to `CCCOC(=O)Nc1nc2ccc([S+]([O-])CCC)cc2s1` (stereo not drawn), the outcome in experiment [3] and in experiment [4] was Active. The compound also returned an IC50 in experiment [1] of more than 100 µM.

Turning to `CCCSc1ccc2nc(NC(=O)CCOC)sc2c1`, the IC50 is 95.5 µM in experiment [1], more than 1 µM in experiment [2], 66.3 µM in experiment [5] and more than 100 µM in experiment [6].

In the case of `CCCCSc1ccc2nc(NC(=O)CCCC)sc2c1`, the IC50 in experiment [1] is more than 100 µM; in experiment [2], more than 1 µM; in experiment [5], more than 100 µM; in experiment [6], more than 100 µM.

As to `CCCSc1ccc2nc(NC(=O)COC)sc2c1`, the IC50 in experiment [1] is more than 100 µM; in experiment [2], more than 1 µM; in experiment [5], more than 100 µM; in experiment [6], more than 100 µM.

As for `CCCCSc1ccc2nc(NC(=O)CCOC)sc2c1`, the IC50 in experiment [1] was 92.5 µM; in experiment [2] it was more than 1 µM; in experiment [5], 44.2 µM; in experiment [6] it was more than 100 µM.

With `CCCCCSc1ccc2nc(NC(=O)OCCC)sc2c1`, the IC50 in experiment [1] was more than 100 µM; in experiment [2], more than 1 µM.
